Assay results pooled from the literature.
Lines come from different studies, so protocols differ.
Target: Mitogen-activated protein kinase 6 (MAPK6, Homo sapiens, UniProt Q16659)

`FC(F)(F)Oc1cccc(-c2cnc3ccc(-c4ccncc4)nn23)c1` gave a remaining binding of 91% (cell-free assay, competition with immobilised ligand; 5 µM).
`CCCCN(CCCC)C(=O)CN1C[C@H](c2cc(OC)c3c(c2)OCO3)[C@@H](C(=O)O)[C@@H]1CC(C)(C)CCC` has a remaining binding of 100% (cell-free assay, competition with immobilised ligand; 1 µM).
The remaining binding of `COc1ncc2cc3ccccc3nc2c1C#N` is reported as 90% (cell-free assay, competition with immobilised ligand; 5 µM).
For `O=C(NCC1CCOCC1)c1n[nH]cc1NC(=O)c1c(F)cccc1F`, the remaining binding was 86% (binding, competition with immobilised ligand; 1 µM).
With `Cc1cnn2ncc(-c3ccnc(N(C)C)n3)c2c1` the remaining binding was 98% (binding; 1 µM).
For `O=C(c1ccc(Nc2ncc(Cl)c(-c3ccc(Cl)s3)n2)cc1)N1CCC(N2CCCC2)CC1`, the remaining binding was 0% (binding, competition with immobilised ligand; 1 µM).
The remaining binding of `c1cncc(-c2cccc(Nc3nccc(NC4CCCCC4)n3)c2)c1` is reported as 100% (binding, competition with immobilised ligand; 10 µM).
With `CS(=O)(=O)N1CCCC(NC(=O)[C@H](CCC2CCCCC2)NC(=O)c2ccc(CNC(=O)c3cnc4ccccn34)cc2)C1` (stereo partly shown) the remaining binding was 96% (cell-free assay, competition with immobilised ligand; 0.1 µM).
With `CN(C)c1nccc(-c2cnc3ncccn23)n1` the remaining binding was 93% (binding; 1 µM).
The remaining binding of `O=C(c1ccc(Nc2nccc(-c3cc4ccccc4s3)n2)cc1)N1CCC(N2CCCC2)CC1` is reported as 11% (binding, competition with immobilised ligand; 1 µM).
With `C[C@H]1CCN(c2nccc(-c3cnn4ncccc34)n2)C1` the remaining binding was 83% (binding; 1 µM).
For `CC(=O)C1=C(C)N(c2cccc(C(F)(F)F)c2)C(=O)N[C@@H]1c1ccc(C#N)nc1`, the remaining binding was 75.8% (cell-free assay, competition with immobilised ligand; 1 µM).
The remaining binding of `N[C@@H]1CCN(c2nccc(-c3cnn4ncccc34)n2)C1` is reported as 100% (binding; 1 µM).
For `COc1cnc(Nc2cccc(S(N)(=O)=O)c2)nc1N1CCN(c2ccccc2)CC1`, the remaining binding was 100% (binding, competition with immobilised ligand; 1 µM).
For `Cc1c[nH]c2nccc(Oc3c(F)cc(Nc4cc(Cl)nc(N)n4)cc3F)c12`, the remaining binding was 95% (cell-free assay, competition with immobilised ligand; 0.1 µM).
For `Cc1cnc(Nc2ccc(C(=O)N3CCC(N4CCCC4)CC3)cc2)nc1-c1cc2ccccc2s1`, the remaining binding was 0.1% (binding, competition with immobilised ligand; 1 µM).
The remaining binding of `N#CC1(c2ccccn2)CCN(Cc2cc(C(=O)N3CCCC3)c(=O)n3ccccc23)CC1` is reported as 79% (cell-free assay, competition with immobilised ligand; 1 µM).
For `CCN1CCN(Cc2ccc(C(=O)Nc3ccc(C)c(Oc4ccc5c(c4)CC(=O)N5)c3)cc2C(F)(F)F)CC1`, the remaining binding was 100% (binding, competition with immobilised ligand; 1 µM).
With `CCCOc1ccc([C@H]2[C@H](C(=O)O)[C@@H](c3ccc4c(c3)OCO4)CN2CC(=O)Nc2c(CC)cccc2CC)cc1` the remaining binding was 92% (cell-free assay, competition with immobilised ligand; 1 µM).
The remaining binding of `CN(CCCC(F)(F)F)c1nccc(-c2cnn3ncccc23)n1` is reported as 90% (binding; 1 µM).
For `C[C@@H](c1cccc(C#N)c1)n1cc(Cl)cc(C(N)=O)c1=N`, the remaining binding was 100% (cell-free assay, competition with immobilised ligand; 1 µM).
`CN(c1nccc(-c2cnn3ncccc23)n1)C1CC1` has a remaining binding of 87% (binding; 1 µM).
